# Assay outcomes from PubChem BioAssay.
# The list is not random: actives were taken first. Their share in the collection is about 3.7%.
# KCNQ1 pot: potentiators or activators of KCNQ1 channel, primary screen, cell-based, thallium flux, high-throughput; CHO-K1 KCNQ1, thallium flux FluxOR fluorescence; stronger effect = higher value; B-score at 10 µM; hit rate 0.35% among 310,000;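 active = fluorescence ratio B-score, a plate-corrected score, at least three library SD, with initial intensity B-score within 5 SD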
#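 System: Stable KCNQ1 CHO-K1 line | Incubation: 90 min dye loading and 20 min compound exposure, both at room temperature | Measure: Ratio B score | Medium: Assay buffer for compound exposure, DMSO matched across wells | Compound dosing: Single-concentration screen | Probe or stimulus: K+/Tl+ depolarizing stimulus | Measured by: Kinetic FluxOR fluorescence, 10 s baseline plus 110 s post-stimulus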
# KCNQ1 inh: inhibitors of human KCNQ1 channel, primary screen, cell-based, thallium flux, high-throughput. Potassium voltage-gated channel subfamily KQT member 1 (Homo sapiens), P51787. CHO-K1 KCNQ1, FluxOR thallium flux fluorescence; stronger effect = higher value. B-score at 10 µM. hit rate 1.3% among 310,000. AID 2642, 2010;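 active = compounds whose thallium flux B-score, printed positive for inhibition, exceeds three library SD while starting fluorescence stays within three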;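 also: channel opened by potassium depolarization with thallium stimulus after 20 min compound exposure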
# Kir21 block: inhibitors of mouse Kir2.1 inward-rectifier potassium channel; Inward rectifier potassium channel 2 (Mus musculus), P35561; HEK293-Kir2.1, FluxOR thallium flux fluorescence; stronger effect = lower value; B-score at 10 µM; hit rate 0.85% among 310,000;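 active = fluorescence ratio B-score at or below minus 3 SD of library scores, with starting-brightness B-score within 2 SD, cut at about -4.2 in these data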;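 also: channel flux triggered by added potassium and thallium sulfate stimulus; B-score of peak minus minimum fluorescence over baseline after thallium stimulus; more negative B-score means stronger Kir2.1 block with less thallium influx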
# KCNK3 block: human KCNK3 channel inhibitors, primary screen, CHO cells, FluxOR thallium flux, B-score; Potassium channel subfamily K member 3 (Homo sapiens), O14649; FluxOR fluorescence; stronger effect = lower value; B-score at 10 µM; hit rate 0.84% among 340,000;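 active = B-score under library mean minus 4 SD, starting fluorescence ratio at most library mean plus 5 SD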;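 also: more negative B-score means stronger inhibition of thallium flux through KCNK3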
# KCNK9 block: KCNK9 potassium channel inhibitors, primary screen, HEK293 cells, thallium flux | B-score at 10 µM | hit rate 1.2% among 310,000 | FluxOR thallium flux fluorescence; stronger effect = lower value | AID 488922, 2010 | Potassium channel subfamily K member 9 (Homo sapiens), Q9NPC2;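 active = ratio B-score over 3 SD below the library mean, with starting fluorescence within 5 SD of its mean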;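 also: negative B-score means less thallium flux so channel inhibition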
# Target sequence (Q9NPC2 whole entry, looked up): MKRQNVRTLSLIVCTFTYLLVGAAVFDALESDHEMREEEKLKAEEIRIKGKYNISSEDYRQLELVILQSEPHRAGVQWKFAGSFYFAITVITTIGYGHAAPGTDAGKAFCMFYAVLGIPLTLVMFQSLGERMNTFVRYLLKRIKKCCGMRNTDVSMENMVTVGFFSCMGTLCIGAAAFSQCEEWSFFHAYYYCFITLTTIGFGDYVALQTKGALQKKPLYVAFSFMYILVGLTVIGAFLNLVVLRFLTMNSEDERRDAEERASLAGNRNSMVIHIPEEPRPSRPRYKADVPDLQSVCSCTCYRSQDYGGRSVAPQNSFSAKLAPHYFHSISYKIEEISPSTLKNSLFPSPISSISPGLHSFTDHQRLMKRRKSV
# hERG protect: hERG rescue from dofetilide block, primary screen, cell-based, CHO-hERG, FluxOR thallium flux, dofetilide IC70; hit rate 0.51% among 310,000; AID 1511, 2009; dofetilide IC70 present; activation (rescue from dofetilide block), less the hit threshold, % at 10 µM;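 active = activation above the mean of controls blocked by dofetilide plus 5 SD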;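 also: thallium influx through hERG after potassium depolarization seen as dye fluorescence rise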
# Numbers without * were called inactive; i = inactive; . = no result given.
SMILES,KCNQ1 pot,KCNQ1 inh,Kir21 block,KCNK3 block,KCNK9 block,hERG protect
Cc1ccc(-c2cccc(-c3cc(=O)oc4ccc(C(C)(C)C)cc34)c2)cc1,.,.,.,i,.,.
CCOC(=O)CSc1nc2c(sc3ccccc32)c(=O)n1CCCN1CCOCC1,i,i,-0.87,i,i,4.9*
CSc1cccc(CN2CCC(Oc3ccc(C(=O)N4CCCCC4)cc3)CC2)c1,i,i,-5.5*,i,i,-8
O=C(/C=C/c1cccc(Br)c1)NC1CCN(Cc2ccccc2)CC1,i,i,-5.8*,i,i,-9
O=C(NC1CCCC1)C(c1ccccc1F)N(C(=O)c1csnn1)c1ccccc1 (centres undefined),i,i,1.5,i,i,-6
Cc1cc(NC(=O)CSCC(=O)Nc2ccccc2Oc2ccccc2)no1,i,i,-4.8*,i,i,-9
CCCn1nc(NC(=O)c2cccs2)c2cc3cc(C)ccc3nc21,i,i,0.46,i,-7.1*,-19
Cc1ccc(S(=O)(=O)Oc2ccccc2/C=N/Nc2ccc(C(=O)O)cc2)cc1,i,i,1.2,i,i,-4
COc1ccc(C)cc1N1C(=N)/C(=C2/Nc3ccccc3S2)C(c2ccccc2)C1=O (centres undefined),.,.,.,i,.,.
CC(C)C[C@@H](C(=O)O)N(Cc1cccc(CN([C@@H](CC(C)C)C(=O)O)S(C)(=O)=O)c1)S(C)(=O)=O,i,i,-0.25,i,i,4.7*
CCCCc1nc2ccccc2c(N)c1CCC (tested in a mixture with another compound),i,i,-8.3*,i,i,-9
Cc1ccc(C(=O)N/C(=C\c2ccc(-c3ccc(Cl)cc3)o2)C(=O)NCCCN(C)C)cc1,i,i,-5.3*,i,i,-23
CCCCNC(=S)Nc1ccccc1Cc1ccccc1,i,i,-4.7*,i,i,-11
O=C(c1ccc(OC2CCN(CCCc3ccccc3)CC2)cc1)N1CCCC1,i,i,-5.9*,i,i,-12
CCOc1ccc(/C=C2\SC(=S)N(CCC(=O)Nc3ccc(C(=O)O)cc3)C2=O)cc1,i,i,-1.7,i,i,-9
NC(=O)c1ccc2c(=O)n3c(-c4cccs4)csc3nc2c1,i,i,0.04,i,i,-5
CC(C)CCNC(=O)c1sc2ccc(S(=O)(=O)N3CCCCC3)cc2c1N,i,i,-1.1,i,i,-5
O=[N+]([O-])c1ccc(/C([O-])=C(/C(=S)NCc2ccco2)[n+]2ccccc2)cc1,8*,i,0.02,i,i,-8
C[C@H](NC(=O)c1nc[nH]c1C(=O)N[C@H](C)c1ccccc1)C(=O)OC(C)(C)C,i,i,0.68,i,i,-11
COc1ccc(NC(=O)C(c2ccc(OC)cc2)N(C)C(=O)CC2NC(=O)NC2=O)cc1 (centres undefined),i,i,-0.06,i,i,-8
COCc1cc(N2CCOCC2)nc(-c2ccccc2)n1,i,i,-0.02,i,i,-4
CC(OC(=O)c1cc(Br)ccc1O)C(=O)Nc1ccc(S(=O)(=O)N2CCCC2)cc1 (centres undefined),i,i,1.2,i,i,-5
N#Cc1ccsc1NC(=O)c1ccc(Cl)c([N+](=O)[O-])c1,i,7*,0.84,i,i,-15
CC(=O)c1sc(N/N=C2\CC3CC2C(C)C3(C)C)nc1C (centres undefined),i,i,-1.2,i,i,-6
COc1cccc(N(CC(=O)NC2CCCC2)C(=O)CCC(=O)Nc2cc(C)on2)c1,i,i,2.1,i,i,-6
SMILES,KCNQ1 pot,KCNQ1 inh,Kir21 block,KCNK3 block,KCNK9 block,hERG protect
COc1ccccc1C1/C(=C(\O)c2ccc3c(c2)OCCO3)C(=O)C(=O)N1Cc1cccnc1 (centres undefined),i,i,1.2,i,i,-8
COc1cc(OC)c(C(=O)/C=C/c2ccc(OCc3ccccc3)c(OC)c2)c(OC)c1,i,i,-1.4,i,i,-6
COc1ccc(C(=O)OCC(O)COC(=O)c2ccc(OC)cc2)cc1,i,i,-0.54,i,i,-7
CN(C(=O)c1ccccc1F)C(c1ccccc1)c1ccccc1,i,i,-7.2*,i,i,-18
CC(C)(C)c1ccc(C(=O)NNc2ncccc2-n2cccc2)cc1,i,7*,0.72,i,i,-6
COc1ccc(OC)c(C(c2nnnn2C2CCCC2)N2CCN(c3ccccc3F)CC2)c1 (centres undefined),i,i,0.38,i,-8.9*,-7
COc1ccc(CN2[C@@H](CC(=O)O)c3cc(C(F)(F)F)ccc3S2(=O)=O)cc1,i,i,-0.48,i,i,6.4*
Cc1ccccc1NC(=O)c1cc(S(=O)(=O)N2CCOCC2)cn1C,i,i,0.7,i,i,-5
O=C1c2ccccc2-c2onc3ccc(N4CCCC4)c1c23,i,i,-1.7,i,i,-12
CC(C)(C)n1nc2c(c1NC(=O)c1cc3ccccc3o1)CS(=O)(=O)C2,i,i,0.03,i,i,-7
Clc1ccc(C(c2ccccc2Cl)C(Cl)Cl)cc1 (centres undefined),.,.,.,-8.9*,.,.
O=[N+]([O-])c1cc([N+](=O)[O-])c2cccnc2c1Oc1ccccc1O,i,8*,-8.9*,i,i,-40
CCCCn1c(SCC(=O)c2ccc3c(c2)OCCO3)nnc1-c1ccoc1C,i,i,-5*,i,i,-7
Cc1nn(-c2ccccc2)c(Cl)c1C1C(C#N)=C(N)OC2=C1C(=O)CCC2 (centres undefined),i,i,1.3,i,i,5.4*
O=C1CCCc2nc(N3CCN(C(=O)c4ccco4)CC3)ncc21,i,i,0.69,i,i,-7
O=C(Nc1cccnc1Oc1ccc(Cl)cc1)c1cccc2ccccc12,i,i,0.43,i,i,-9
Cc1ccc(C)c(Cc2c(C)nc3c(C(=O)NCc4ccc5c(c4)OCO5)cnn3c2C)c1,i,i,0.27,.,-7.8*,-10
Cc1ccc(N=c2oc3cc(O)ccc3cc2C(N)=O)cc1,i,i,1.1,i,i,2
COc1ccc(NC(=O)C(=O)NNC(=O)COc2ccc(Cl)cc2)c(OC)c1,69*,i,0.06,i,i,16*
O=C(c1cc(S(=O)(=O)N2CCOCC2)ccc1F)N(CCc1ccccc1)Cc1ccccc1,i,i,0.04,i,i,-11
O=C(CNCc1ccccc1)Nc1ccc(Oc2ccccc2)cc1,i,i,-9.5*,i,i,-13
CCOC(=O)N1CCN(Cc2c(F)cccc2Cl)CC1,i,i,-0.29,i,i,-8
